Measured values from ChEMBL document CHEMBL4513216, “Probing the Open Global Health Chemical Diversity Library for Multistage-Active Starting Points for Next-Generation Antimalarials” (ACS Infect Dis, 2020).

Test: Toxicity liver stage against HepG2, at 10uM
Type: cell-based
Parameters: test concentration 10 uM, cell line HepG2-A16-CD81EGFP
Conditions: human, HepG2-A16-CD81EGFP cells; read-out: INHIBITION
Method in brief: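 Uninfected HepG2-A16-CD81EGFP cells, 3 × 10^3 per well, 1536-well, plated on prespotted compound at 10 μM final, parasite-free screening media added to match infected plates; puromycin 10 μM positive, DMSO 0.5% negative; run in parallel with 48 h PbLuc assay at 37 °C, 5% CO2; viability by CellTiter-Glo luminescence, normalized to controls.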

SMILES | cytotoxicity at 10 µM [%]
Cc1cccc(-c2noc([C@@H]3C[C@@H](O)CN3C3CCOCC3)n2)c1 | 4.9
CC(C)c1ccc(-n2ncc(C(=O)NCC3COC(C)(C)O3)c2N)cc1 (stereo not given) | -0.726
COCC(=O)N1CCC(=O)N(C2CCCC2)Cc2ccccc21 | -5.2
CC[C@@H](C)[C@H](NC(=O)Cn1ccc2c(Cl)cccc21)C(=O)O | 2.88
O=C(Nc1ccccn1)C1(n2cnnn2)CCCCC1 | -7.03
CCNC(=O)N1CCN(c2nc3ccccc3n2C)CC1 | 0.739
COc1nn(C)cc1C(=O)NCC(=O)NCc1cccnc1 | -6.32
CC(C)CN1C[C@H]2CCN(C(=O)c3ccccn3)CC[C@H]2S1(=O)=O | 0.582
CC(=O)N1CCC2(C1)C(=O)N(CC1CC1)c1ccccc12 (stereo not given) | 2.26
O=C(Cc1ccsc1)NCC1Cn2nnc(-c3ccoc3)c2CO1 (stereo not given) | 17.6
CS(=O)(=O)N1CCN(CC2CC2)c2ncccc2C1 | -152
O=C(c1ccno1)N1CCC2(CC1)C(=O)Nc1ccccc12 | -134
CCOc1ccc(C2SCC(=O)Nc3c2c(=O)[nH]n3C(CC)CC)cc1 (stereo not given) | 6.5
CC(=O)N1CCC(Oc2ccc(Cl)cn2)CC1 | -19.5
CCCNC(=O)c1sc(Nc2ccc(Cl)cn2)nc1C | -15.2
COC[C@@]12CCO[C@@H]1CCN(C(=O)COc1ccccc1OC)C2 | -8.89
CS(=O)(=O)NC[C@]12COC[C@H]1CN(C(=O)c1ccoc1)C2 | 4.34
NCc1n[nH]c(-c2ccc(F)cc2)n1 | 0.186
Cn1nc(Cl)cc1C(=O)N1CCC(C(=O)c2nc3ccccc3s2)CC1 | 3.34
Cc1nnc(C2CCN(c3ccc(F)cc3)CC2)o1 | 0.207
CN(C)C(=O)c1cccc(C2CCN(c3ncccn3)CC2)n1 | 1.24
CS(=O)(=O)N[C@@H]1CN(C(=O)c2cc3ccccc3s2)C[C@H]1O | -0.378

SMILES | cytotoxicity at 10 µM [%]
O=C(c1cc[nH]n1)N1CCCC1c1cc(Nc2ccccn2)n[nH]1 (stereo not given) | -13.8
Cc1cnc(N)c(C(=O)C2CCN(C(=O)c3cnc(C)cn3)CC2)c1 | -19.7
Cc1ccc(=O)n(CC2(O)CCN(Cc3cccs3)CC2)n1 | -5.72
CC(=O)N(C)Cc1ccccc1NC(=O)c1ccccc1C | 1.18
O=S1(=O)CCCN(Cc2ccccc2OCC(F)(F)F)CC1 | 9.11
CC(=O)N1CCN(c2ccccc2CNc2ccc3[nH]ncc3c2)CC1 | 9.17
CCN(CC)S(=O)(=O)NCC(O)c1c(Cl)cccc1Cl (stereo not given) | 8.66
NC(=O)C(NC(=O)CCc1ccc(Cl)s1)c1ccccc1 (stereo not given) | 1.28
Cc1noc(C(C)N2CCN(CCn3ccccc3=O)CC2)n1 (stereo not given) | 5.31
Cc1oc(CNC(=O)Cc2ccccc2Cl)cc1C(=O)O | 0.723
CC(C)c1nc(C2CCCN(C(=O)CN3CCN(C)CC3)C2)no1 (stereo not given) | 3.8
N#Cc1ccc(C(=O)N(Cc2ccncc2)C2CC2)cc1 | -8.53
CCN(CCC(=O)NC1CC1)Cc1ccc(Cl)s1 | 3.88
CCCS(=O)(=O)N1CCC(NC(=O)c2ccc(C)s2)CC1 | -11.4
Cn1c(C(=O)N2CCC(C3OCCO3)CC2)c(Cl)c2ccccc21 | 13.7
O=S(=O)(CCN1CCOC(Cn2cccn2)C1)c1ccccc1 (stereo not given) | -0.165
CCCC(=O)N1CCC(C(=O)NCCN2CCC(C)CC2)CC1 | -2.6
COCC(C)NC(=O)NCCCc1cc(N)n(-c2ccccc2)n1 (stereo not given) | -12.2
Cc1cc(C(=O)N2CCC(Nc3cccnc3)CC2)c(C)s1 | -141
CN(C)C(CNC(=O)NCc1ccco1)c1cccs1 (stereo not given) | -3.29
OCc1ccc(CNc2ccccc2CN2CCC(O)CC2)o1 | 1.85
Cc1cc(-n2cncn2)ccc1C(=O)N(CC(F)(F)F)C(C)C | -3.72

SMILES | cytotoxicity at 10 µM [%]
O=C(c1cnns1)N1CCN(c2ccc(F)cc2Cl)CC1 | -145
CC(C)CCN1C(=O)CC(N(C)Cc2nc3ccccc3c(=O)[nH]2)C1=O (stereo not given) | -3.85
Cc1nc2sccn2c1CNc1ccc(C(=O)O)cc1 | 11.7
CC(C)(C)SCC(=O)NC(C)(C(N)=O)c1cccc(Cl)c1 (stereo not given) | 1.61
C1CCCN(c2nc(C3CC3)no2)CC1 | -5.59
CCCNC(=O)C(C)Nc1cccc(Oc2ccc(C#N)cn2)c1 (stereo not given) | -7.99
CCN(C(=O)c1ccc2c(c1)OCO2)C1CC(=O)NC1=O (stereo not given) | -3.04
Cc1n[nH]cc1CNCC(c1ccsc1)N(C)C (stereo not given) | 3.05
Cc1ccc(C(=O)N2CCSCC2)cc1NC(=O)NCCO | -9.64
CCc1csc(C2CCCN(C(=O)c3cnn(CC)c3)C2)n1 (stereo not given) | 4.73
Cc1nn(C)c(C)c1CCC(=O)N1CCCC1Cn1cccn1 (stereo not given) | 1.78
O=C(c1cccnc1)N1CCC2(CC1)CCN(Cc1ccccn1)C2=O | 2.78
Cc1cc(C)c2ncn(CCOCCO)c(=O)c2c1 | 8.17
O=C(O)c1cc(-c2ccncc2)cc(S(=O)(=O)NCc2ccccn2)c1 | -51.9
CCSCC(C)NCc1cn2ccccc2n1 (stereo not given) | -7.38
Cc1ccc(NC2CCCN(Cc3ccc(Cl)cc3)C2)nn1 (stereo not given) | -5.98
COc1cccc2c1OCC(CNC(=O)CCn1cnnn1)C2 (stereo not given) | -144
CC(C)c1nc(CN(C)C(=O)c2ccc3c(c2)OCC(=O)N3)cs1 | -4.15
Cc1ccc(N2CCN(C(=O)C(O)c3cccc(Cl)c3)CC2=O)cc1 (stereo not given) | -5.01
N#Cc1ccccc1C(=O)N1C[C@@H](CN2CCCCCC2)[C@@H](CO)C1 | 1.1
Cc1ccnc(NC(=O)c2ccc(C)o2)c1 | -4.33
O=C(O)C1CCN(C[C@H]2CC[C@@H](Cc3ccc4c(c3)OCO4)O2)CC1 | -7.48

SMILES | cytotoxicity at 10 µM [%]
CC(C)C(O)C(=O)N1CCC2(CC1)c1nc[nH]c1CCN2S(C)(=O)=O (stereo not given) | -0.232
O=C(c1ccc(O)cn1)N1CCOC(c2ccc(Cl)c(Cl)c2)C1 (stereo not given) | -4.57
CN(CCO)C[C@@H]1CN(Cc2ccccc2-c2ccccc2)C[C@@H]1CO | -14
CCCc1nc(N[C@H]2COC[C@@H]2N2CCCCC2)c2cnn(C)c2n1 | 0.727
CCNC(=O)C1CCN(c2nc(-c3ccco3)nc3c2CCNCC3)C1 (stereo not given) | -5.87
CN(Cc1n[nH]c(=O)n1Cc1cccs1)S(C)(=O)=O | -4.2
O=C(O)[C@@H]1CN(C(=O)c2ccc(O)cc2)C[C@H]1c1cccc(F)c1 | -126
CSc1ccccc1CN1CCCn2nc(CNC(=O)N(C)C)cc2C1 | -25.5
Cc1nnc(NC(=O)NCc2ccoc2)s1 | -1.36
Cc1csc(N2CCN(CC(=O)NCc3ccccn3)CC2C)n1 (stereo not given) | -4.04
Cc1noc(C)c1C(=O)NCC(c1cccc(F)c1)N(C)C (stereo not given) | -13.1
CC(C)Cc1noc(CN2CCN(C(=O)c3ccccc3F)CC2)n1 | -10.8
Cc1nc(CN2CCCC(NCc3cnc(C(C)(C)C)s3)C2)no1 (stereo not given) | 0.38
N#Cc1cccnc1N1CCCN(C(=O)CCc2nccs2)CC1 | -11.5
CCc1nc(CN2CCCN(C(=O)CCOC(C)C)CC2)cs1 | -17.3
COc1cc(C)c(C(C)NC(=O)NCCCn2cncn2)cc1OC (stereo not given) | -16.2
Cc1noc(C(C)N2CCN(Cc3nnc(C4CC4)o3)CC2)n1 (stereo not given) | -11.8
CCOc1ncccc1CNC(=O)Nc1cc(C)nn1C | 1.25
O=C(NCC(F)(F)F)C1CSCN1S(=O)(=O)c1ccc(F)cc1Cl (stereo not given) | -12.8
c1cnnc(N2CCCC2CNc2ncnc3sccc23)c1 (stereo not given) | -12.9
O=C(c1ccc2c(c1)CCC2)N1CCC(c2n[nH]c(C3CC3)n2)CC1 | -8.06
CN(Cc1cnn(-c2ccccc2)n1)C1CCCN(c2cccnn2)C1 (stereo not given) | -9.83

SMILES | cytotoxicity at 10 µM [%]
CCOc1ncccc1C(=O)N1CCCC1c1c(C)nn(C)c1Cl (stereo not given) | 0.534
Cc1ccc(CNCC2CCCN2c2cccnn2)s1 (stereo not given) | -4.38
Cc1cnn(CC2CCCCN2C(=O)c2nccnc2N)c1 (stereo not given) | -3.03
CCc1nc(C2CCCN(C(=O)c3cccc(Cl)c3)C2)no1 (stereo not given) | -7.55
CCn1c(C)nnc1CN(C)C1CCN(CCOc2ccccc2)C1 (stereo not given) | 0.796
CCn1cc(CN2CCCN(C(=O)c3ccoc3C)CC2)cn1 | -6.67
O=S(=O)(CCN1CCOC(Cn2cccn2)C1)C(F)(F)F (stereo not given) | 3.78
Cc1cccc2nc(C(=O)N3CCC(Nc4cccnn4)CC3)cn12 | -0.77
Cc1ccoc1C(=O)N1CCOCC2(CCN(c3ncccn3)C2)C1 (stereo not given) | -7.23
CCOCC1CN(Cc2ccoc2)Cc2nn(CC3CC3)cc21 (stereo not given) | -11.9
COC[C@]12COC[C@H]1CN(Cc1ccc3ccccc3n1)C2 | 11.9
O=C(NC1CC1)N1CC[C@H]2[C@H]1CCN2c1nncs1 | -4.94
O=C1CO[C@@H]2CN(CC3CCOCC3)C[C@H]2N1Cc1ccncc1 | -139
Cc1cnc(N2CCCn3c(nnc3CN(C)C(C)C)C2)nc1 | 4.42
CO[C@@H]1CCN(C(=O)c2ccsc2)[C@@H]2CN(CC3CC3)C[C@@H]21 | -3.1
Cn1cccc1CN1CCC2(CC1)CN(c1ccccc1)C(=O)CO2 | -130
Cc1nnc(N2C[C@H](C(=O)NCC3CC3)[C@@H]3CCO[C@@H]3C2)s1 | 17.1
c1cncc(CN2CCCn3nnc(CN4CCCC4)c3C2)c1 | 4.78
CCOC[C@@H]1CC[C@H]2[C@H](CCN2Cc2c(C)noc2C)O1 | 10.5
CCc1nccn1CC(=O)N1C[C@@H]2CC[C@H]1CN(C(=O)N(C)C)C2 | -4.67
COc1ncccc1CN1CCC2[C@H]1CCN2CCN(C)C (stereo not given in full) | 2.77
Cc1ncncc1C(=O)N1C[C@@H]2CC[C@H]1CN(C(=O)c1ccncc1)C2 | -7.61
